Source: ChEMBL document CHEMBL2010770, “Dimeric 3,5-bis(benzylidene)-4-piperidones: a novel cluster of tumour-selective cytotoxins possessing multidrug-resistant properties” (Eur J Med Chem, 2012)
Activity calls are given as the source filed them. The calls are words filed in the database; no cut-off is given here.

Key:
HCT-116 [1] = experiment: Cell cycle arrest in human HCT116 cells assessed as accumulation at G0/G1 phase at 1 uM after 48 hrs using propidium iodide staining by flow cytometry (reference value: 92.07%); type: functional
HCT-15 = experiment: Cytotoxicity against human HCT15 cells; type: functional, cell-based
How it was run: (§1)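 Human colon cancer and leukaemia line panel. Compounds tested from 10^-4 to 10^-8 M, and IC50 values determined.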

SW-620 = experiment: Cytotoxicity against human SW620 cells; type: functional, cell-based; how it was run: as §1
[2] = biological target: T1, ATP-dependent translocase ABCB1 (Homo sapiens, UniProt P08183); experiment: Inhibition of human MDR1-mediated multidrug resistant in mouse L5178Y cells at 40 uM treated 10 mins before rhodamine 123 challenge measured after 20 mins relative to control; type: cell-based
How it was run: (§2)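 Compounds in DMSO were added at room temperature to mdr1-transfected and parental L5178Y cells. After 10 min, rhodamine 123 was added, followed by 20 min at 37 °C. Cellular rhodamine fluorescence was measured and expressed as fluorescence activity ratio (FAR); FAR >1 indicates MDR reversal.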

CCRF-CEM = experiment: Growth inhibition of human CEM cells; type: functional, cell-based
HSC-2 [3] = experiment: Induction of apoptosis in human HSC2 cells assessed as formation of internucleosomal DNA fragmentation at up to 0.8 uM after 24 hrs; type: functional, cell-based
[4] = biological target: T1, ATP-dependent translocase ABCB1; experiment: Inhibition of human MDR1-mediated multidrug resistant in mouse L5178Y cells at 4 uM treated 10 mins before rhodamine 123 challenge measured after 20 mins relative to control; type: cell-based; how it was run: as §2
HCT-116 [5] = experiment: Cytotoxicity against human HCT116 cells; type: functional, cell-based; how it was run: as §1
HCC 2998 = experiment: Cytotoxicity against human HCC2998 cells; type: functional, cell-based; how it was run: as §1
HSC-2 [6] = experiment: Cytotoxicity against human HSC2 cells after 48 hrs; type: functional; conditions: HSC-2, 48 h
How it was run: (§3)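 Human HSC-2, HSC-3, HSC-4 squamous carcinoma and HL-60 promyelocytic leukaemia cells incubated with compound for 48 h. CC50, the concentration killing 50% of cells, read from a dose–response curve.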

HL-60 [7] = experiment: Selectivity index, ratio of CC50 for human normal cells to CC50 for human HL60 cells; type: functional
HL-60 [8] = experiment: Induction of apoptosis in human HL60 cells assessed as formation of internucleosomal DNA fragmentation at up to 0.8 uM after 24 hrs; type: functional, cell-based
RPMI-8226 = experiment: Cytotoxicity against human RPMI8226 cells; type: functional, cell-based; how it was run: as §1
HL-60 [9] = experiment: Cytotoxicity against human HL60 cells after 48 hrs; type: functional; conditions: HL-60, 48 h; how it was run: as §3
L1210 = experiment: Growth inhibition of mouse L1210 cells; type: functional, cell-based
[10] = Cytotoxicity against human HGF cells after 48 hrs; type: cell-based
How it was run: (§4)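 Cells were exposed to a dose range for 48 h, following a literature method. CC50 was read from the dose–response curve.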

COLO 205 = experiment: Cytotoxicity against human COLO205 cells; type: functional, cell-based; how it was run: as §1
MOLT-4 = experiment: Growth inhibition of human Molt4/C8 cells; type: functional, cell-based
HSC-3 [11] = experiment: Cytotoxicity against human HSC3 cells after 48 hrs; type: functional; conditions: HSC-3, 48 h; how it was run: as §3
HSC-2 [12] = experiment: Induction of apoptosis in human HSC2 cells assessed as increase of caspase-3 activation using DEVD-pnitroanilide as substrate after 6 hrs; type: functional, cell-based
How it was run: (§5)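 HSC-2 and HL-60 cells were exposed for up to 6 h and then lysed. Lysates were mixed with DEVD-p-nitroanilide and incubated at 37 °C for 2 h. Released p-nitroanilide was read at 405 nm.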

HSC-2 [13] = experiment: Selectivity index, ratio of CC50 for human normal cells to CC50 for human HSC2 cells; type: functional
HT-29 = experiment: Cytotoxicity against human HT-29 cells; type: functional, cell-based; how it was run: as §1
HL-60 [14] = experiment: Induction of apoptosis in human HL60 cells assessed as increase of caspase-3 activation using DEVD-pnitroanilide as substrate after 6 hrs; type: functional, cell-based; how it was run: as §5
HCT-116 [15] = experiment: Cell cycle arrest in human HCT116 cells assessed as accumulation at G2/M phase at 1 uM after 48 hrs using propidium iodide staining by flow cytometry (reference value: 4.75%); type: functional
KM12 = experiment: Cytotoxicity against human KM12 cells; type: functional, cell-based; how it was run: as §1
HSC-2 [16] = experiment: Induction of apoptosis in human HSC2 cells assessed as formation of internucleosomal DNA fragmentation at up to 0.8 uM after 6 hrs; type: functional, cell-based
HL-60 [17] = experiment: Induction of apoptosis in human HL60 cells assessed as increase of PARP1 cleavage at 0.2 uM after 6 hrs by Western blot analysis; type: functional, cell-based
How it was run: (§6)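 HSC-2 cells were treated at 0.4 µM and HL-60 cells at 0.2 µM. Cells were washed in ice-cold PBS and lysed in HEPES pH 7.4/Triton X-100 buffer with phosphatase and protease inhibitors. Lysates were run on 8% SDS-PAGE and transferred to PVDF. Blots were blocked in 5% milk and probed with anti-cleaved PARP1 and anti-β-actin, then HRP-conjugated secondary antibodies.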

HSC-4 [18] = experiment: Selectivity index, ratio of CC50 for human normal cells to CC50 for human HSC4 cells; type: functional
HSC-4 [19] = experiment: Cytotoxicity against human HSC4 cells after 48 hrs; type: functional; conditions: HSC-4, 48 h; how it was run: as §3
HL-60(TB) = experiment: Cytotoxicity against human HL-60(TB) cells; type: functional, cell-based; how it was run: as §1
HCT-116 [20] = experiment: Cell cycle arrest in human HCT116 cells assessed as accumulation at S phase at 1 uM after 48 hrs using propidium iodide staining by flow cytometry (reference value: 3.19%); type: functional
HSC-3 [21] = experiment: Selectivity index, ratio of CC50 for human normal cells to CC50 for human HSC3 cells; type: functional
HL-60 [22] = experiment: Induction of apoptosis in human HL60 cells assessed as formation of internucleosomal DNA fragmentation at up to 0.8 uM after 6 hrs; type: functional, cell-based
K562 = experiment: Cytotoxicity against human K562 cells; type: functional, cell-based; how it was run: as §1
HSC-2 [23] = experiment: Induction of apoptosis in human HSC2 cells assessed as increase of PARP1 cleavage at 0.4 uM after 12 hrs by Western blot analysis; type: functional, cell-based; how it was run: as §6
[24] = Cytotoxicity against human HPLF cells after 48 hrs; type: cell-based; how it was run: as §4
HCT-116 [25] = experiment: Cell cycle arrest in human HCT116 cells assessed as accumulation at G0/G1 phase at 16 uM after 48 hrs using propidium iodide staining by flow cytometry (reference value: 92.07%); type: functional
HCT-116 [26] = experiment: Cell cycle arrest in human HCT116 cells assessed as accumulation at G2/M phase at 16 uM after 48 hrs using propidium iodide staining by flow cytometry (reference value: 4.75%); type: functional
HCT-116 [27] = experiment: Cell cycle arrest in human HCT116 cells assessed as accumulation at S phase at 16 uM after 48 hrs using propidium iodide staining by flow cytometry (reference value: 3.19%); type: functional

T1 sequence (P08183 whole entry): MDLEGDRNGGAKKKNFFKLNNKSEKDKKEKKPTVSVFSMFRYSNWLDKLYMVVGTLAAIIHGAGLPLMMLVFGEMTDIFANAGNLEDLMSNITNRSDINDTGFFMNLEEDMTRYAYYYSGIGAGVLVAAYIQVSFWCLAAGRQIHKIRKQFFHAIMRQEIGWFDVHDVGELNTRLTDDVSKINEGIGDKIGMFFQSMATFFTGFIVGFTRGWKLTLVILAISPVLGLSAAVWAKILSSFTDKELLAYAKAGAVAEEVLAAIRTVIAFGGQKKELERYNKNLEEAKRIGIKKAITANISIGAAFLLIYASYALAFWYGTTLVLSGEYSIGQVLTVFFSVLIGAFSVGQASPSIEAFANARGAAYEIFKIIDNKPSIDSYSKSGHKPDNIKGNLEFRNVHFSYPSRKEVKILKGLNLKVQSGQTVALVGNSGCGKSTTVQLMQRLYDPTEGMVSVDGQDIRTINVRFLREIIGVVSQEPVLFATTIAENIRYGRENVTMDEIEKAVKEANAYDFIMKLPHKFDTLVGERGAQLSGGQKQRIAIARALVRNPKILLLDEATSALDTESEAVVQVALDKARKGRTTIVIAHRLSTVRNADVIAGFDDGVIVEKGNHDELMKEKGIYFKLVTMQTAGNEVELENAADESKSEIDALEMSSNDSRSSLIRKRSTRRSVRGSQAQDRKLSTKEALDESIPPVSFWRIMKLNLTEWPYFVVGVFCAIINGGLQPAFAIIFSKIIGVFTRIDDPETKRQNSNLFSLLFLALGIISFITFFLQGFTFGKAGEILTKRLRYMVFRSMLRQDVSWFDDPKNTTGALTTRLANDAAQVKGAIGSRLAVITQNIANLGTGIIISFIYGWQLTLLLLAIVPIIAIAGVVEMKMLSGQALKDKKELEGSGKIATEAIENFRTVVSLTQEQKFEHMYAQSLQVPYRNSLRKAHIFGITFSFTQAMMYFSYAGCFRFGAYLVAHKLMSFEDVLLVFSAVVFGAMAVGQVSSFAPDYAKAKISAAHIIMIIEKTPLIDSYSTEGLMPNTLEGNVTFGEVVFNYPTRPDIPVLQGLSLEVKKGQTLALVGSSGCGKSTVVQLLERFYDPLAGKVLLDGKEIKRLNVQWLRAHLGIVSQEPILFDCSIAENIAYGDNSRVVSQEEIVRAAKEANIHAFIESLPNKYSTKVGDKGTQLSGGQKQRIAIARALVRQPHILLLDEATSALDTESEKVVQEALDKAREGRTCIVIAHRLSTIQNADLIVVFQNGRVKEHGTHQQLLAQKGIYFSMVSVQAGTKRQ

Compound: O=C1/C(=C/c2ccccc2)CN(C(=O)CC(=O)N2C/C(=C\c3ccccc3)C(=O)/C(=C/c3ccccc3)C2)C/C1=C\c1ccccc1
- Activity (HCT-116 [1]): 31.54%
- IC50 (HCT-15): 0.17 µM
- IC50 (SW-620): 0.05 µM
- Ratio [2]: 53.3
- growth inhibition (GI) (CCRF-CEM): Active
- Activity (HSC-2 [3]): Active
- Ratio [4]: 35.3
- IC50 (HCT-116 [5]): 0.03 µM
- IC50 (HCC 2998): 0.17 µM
- CC50 (HSC-2 [6]): 0.05 µM
- Ratio (HL-60 [7]): 20
- Activity (HL-60 [8]): Active
- IC50 (RPMI-8226): 0.13 µM
- CC50 (HL-60 [9]): 0.046 µM
- growth inhibition (GI) (L1210): Active
- CC50 at 48 h [10]: 1.1 µM
- IC50 (COLO 205): 0.16 µM
- growth inhibition (GI) (MOLT-4): Active
- CC50 (HSC-3 [11]): 0.046 µM
- Activity (HSC-2 [12]): Active
- Ratio (HSC-2 [13]): 18.4
- IC50 (HT-29): 0.05 µM
- Activity (HL-60 [14]): Active
- Activity (HCT-116 [15]): 25.01%
- IC50 (KM12): 0.13 µM
- Activity (HSC-2 [16]): inactive
- Activity (HL-60 [17]): Active
- Ratio (HSC-4 [18]): 11
- CC50 (HSC-4 [19]): 0.084 µM
- IC50 (HL-60(TB)): 0.29 µM
- Activity (HCT-116 [20]): 43.46%
- Ratio (HSC-3 [21]): 20
- Activity (HL-60 [22]): Active
- IC50 (K562): 0.05 µM
- Activity (HSC-2 [23]): Active
- CC50 at 48 h [24]: 1.3 µM

Compound: COc1cc(/C=C/C(=O)CC(=O)/C=C/c2ccc(O)c(OC)c2)ccc1O [CURCUMIN]
- Activity (HCT-116 [25]): 48.97%
- Activity (HCT-116 [26]): 45.42%
- Activity (HCT-116 [27]): 5.62%
